Published values of several laboratories.

SMILES	species	sample	route	dose	setting	half-life [h]
COCCOC(=O)C1=C(C)NC(C)=C(C(=O)OC(C)C)C1c1cccc([N+](=O)[O-])c1 (stereo not shown)	male Sprague-Dawley rat	plasma	intravenous	3 mg/kg	–	6.7
N#Cc1[nH]nnc1-c1cc(Cl)cc(/C=C/c2cccc(C(F)(F)F)c2)c1	male Sprague-Dawley rat	plasma	oral	10 mg/kg	–	2.9
CCc1nc(C(N)=O)c(Nc2ccc(N3CCC(N4CCN(C)CC4)CC3)c(OC)c2)nc1NC1CCOCC1	male Sprague-Dawley rat	plasma	oral	10 mg/kg	–	14.3
Cc1noc(-c2cc3cc(-c4nc(C(=O)NCc5ccncc5)[nH]c4C)ccc3[nH]2)n1	Sprague-Dawley rat	plasma	intravenous	1 mg/kg	–	1.8
COc1ccc(C(C)=O)c(O)c1	male Sprague-Dawley rat	plasma	oral	100 mg/kg	–	3.37
O=C(Nc1cc(F)c(F)c(F)c1)c1ccc(F)c(S(=O)(=O)NCc2cccc(B(O)O)c2)c1	male Sprague-Dawley rat	plasma	intravenous	2 mg/kg	–	0.94
COc1cc2c3c(n(CCCN4CCOCC4)c(=O)c2cc1OC)-c1cc2c(cc1C3=O)OCO2	male Fischer 344 rat	plasma	intravenous	24 mg/m²	single dose	3.6
Oc1c(-n2ccnn2)cnn1-c1cc(N2CCOCC2)ncn1	male rat	plasma	oral	5 mg/kg	–	3
COc1ccc2c(Cc3ccccc3F)c3[n+](cc2c1OC)CCc1cc2c(cc1-3)OCO2.[Br-]	rat	plasma	intravenous	5 mg/kg	–	1.61
Oc1c(Br)cc(Cl)c2cccnc12	Sprague-Dawley rat	plasma	subcutaneous	10 mg/kg	–	5.6
CCc1cc(OC)c2nccc(N3CCc4c(cc(Cn5ccnc5)cc4-c4cn(C)nc4C(F)(F)F)C3=O)c2c1	male Sprague-Dawley rat	plasma	intravenous	3 mg/kg	–	1
Cc1c(-c2ccccc2)cccc1N1C(=O)c2cc(CN[C@H](C(=O)O)C(C)O)c(OCc3cccc(C#N)c3)cc2C1=O (stereo partly shown)	Sprague-Dawley rat	plasma	oral	50 mg/kg	–	4.33
O=C(Nc1ccc(C(F)(F)F)cc1F)N1CCC(Cc2cccc(Oc3ccc(C(F)(F)F)cn3)c2)CC1	male Sprague-Dawley rat	blood	oral	1 mg/kg	–	5.8
COc1nc(-c2cc(C)c(N[C@@H](C)c3cc(F)cc(F)c3)nn2)ccc1-n1cnc(C)c1	male Sprague-Dawley rat	plasma	intravenous	1 mg/kg	single dose	3.1
C[C@H](Nc1ncnc2[nH]cnc12)c1cc2cccc(Cl)c2c(=O)n1-c1ccccc1	male Wistar rat	plasma	oral	25 mg/kg	single dose	0.82
CCOC(=O)[C@@]12C[C@@H]1[C@@H](n1ccc3c(NC)nc(C#Cc4ccc(Cl)s4)nc31)[C@H](O)[C@@H]2O	male Sprague-Dawley rat	plasma	oral	3 mg/kg	–	1.55
N#Cc1ccc(Nc2nc(N)cc(Oc3c(F)cc(-c4ccc(C#N)cc4)cc3F)n2)cc1	Sprague-Dawley rat	plasma	oral	5 mg/kg	–	3.31
CC[C@H](C)[C@H](NC(=O)[C@H](Cc1ccccc1)NC(=O)[C@H](CCC(=O)O)NC(=O)[C@H](CCCNC(=N)N)NC(=O)[C@H](C)NC(=O)[C@H](C)NC(=O)[C@H](CCC(N)=O)NC(=O)[C@H](CCC(=O)O)NC(=O)[C@H](CCC(=O)O)NC(=O)[C@H](CC(C)C)NC(=O)[C@H](Cc1ccc(O)cc1)NC(=O)[C@H](CO)NC(=O)[C@H](CO)NC(=O)[C@@H](NC(=O)[C@H](CC(=O)O)NC(=O)[C@H](CO)NC(=O)[C@@H](NC(=O)[C@H](Cc1ccccc1)NC(=O)[C@@H](NC(=O)CNC(=O)[C@H](CCC(=O)O)NC(=O)[C@H](C)NC(=O)CCc1c[nH]cn1)[C@@H](C)O)[C@@H](C)O)C(C)C)C(=O)N[C@@H](C)C(=O)N[C@@H](Cc1c[nH]c2ccccc12)C(=O)N[C@@H](CC(C)C)C(=O)N[C@H](C(=O)N[C@@H](CCCNC(=N)N)C(=O)NCC(=O)N[C@@H](CCCNC(=N)N)C(=O)N[C@@H](CCCCNC(=O)COCCOCCNC(=O)COCCOCCNC(=O)CC[C@H](NC(=O)CCCCCCCCCCCCCCCCC(=O)O)C(=O)O)C(=O)O)C(C)C	rat	plasma	subcutaneous	20 nmol/kg	–	13
C#Cc1cccc(Nc2ncnc3cc(OCCOC)c(OCCOC)cc23)c1	male Sprague-Dawley rat	plasma	oral	12 mg/kg	single dose	2.25
Cc1cnc(N2CC3(CCOCC3)C2)c(C(=O)Nc2ccc(C(=O)N3CCc4cc(C(=O)Nc5c(C)cccc5F)sc4-c4ccccc43)cc2)c1	rat	plasma	inhaled	2.7 mg/kg	single dose	3.4
N#Cc1[nH]nnc1-c1cccc(OCc2cc(C(F)(F)F)ccc2C(F)(F)F)c1	male Sprague-Dawley rat	plasma	oral	10 mg/kg	–	3.9
CC(C)(O)[C@H]1CC[C@H](Nc2ccc3ncc(-c4cccc(C(F)(F)F)c4)n3n2)CC1	female Sprague-Dawley rat	plasma	oral	40 mg/kg	–	4.1
COc1ccc2c(=O)n(C)c(-c3ccccc3)nc2c1	male Sprague-Dawley rat	plasma	intravenous	2 mg/kg	–	0.83
CCc1cc(C(=O)NC)c2nccc(N3CCc4c(cc(Cn5ccnc5)cc4-c4cn(C)nc4C(F)(F)F)C3=O)c2c1	male Sprague-Dawley rat	plasma	oral	100 mg/kg	single dose	3.9
COc1ccc2c(Cc3ccccc3F)c3n(c(=O)c2c1OC)CCc1cc2c(cc1-3)OCO2	rat	plasma	intravenous	5 mg/kg	–	3.07
